A selection: hits, their analogues and other compounds. The true share with any hit is near 2.6%.
SENP7 inh = inhibitors of human SENP7 protease | 1.5% of 330,000 active | recombinant SENP7, Z-RLRGG-aminoluciferin luminescence, 40 min | AID 434973 | inhibition, % at 5 µM | Q9BQF6;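 active = inhibition above about 50% at the single test dose, limit read from the data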;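 note: plate controls were DMSO with enzyme for no effect and no enzyme buffer wells for full effect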
SENP1 FRET inh = blocks the human SENP1 SUMO protease catalytic domain; recombinant SENP1 catalytic domain, CyPet-SUMO1-YPet FRET cleavage; inhibition, % at 10 µM; Q9P0U3; 0.21% of 360,000 active;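 active = inhibition at least 30% at 10 µM, raw YFP signal under a set limit, fluorescence ratio 0.5 to 1.5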;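 note: 0% = enzyme with DMSO and 100% = no enzyme wells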
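Controls: no-enzyme wells low, DMSO-plus-enzyme wells high control. Test system: human recombinant His6-tagged SENP1 catalytic domain enzyme. Reagent: SFCypet-SUMO1-SFYpet FRET protein substrate, 25 nM final. Doses: one dose per compound, 10 µM, 0.5% DMSO. Detection: FRET, CFP and YFP emission. Timing: 50 min reaction at room temperature.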
SENP6 inh = SENP6 protease inhibition; 1.8% of 330,000 active; inhibition, % at 10 µM; Recombinant SENP6 catalytic domain, aminoluciferin luminescence;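 active = inhibition above about 50% at the single tested dose, limit read from the data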;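 note: plate controls were DMSO wells with enzyme for no effect and DMSO wells lacking enzyme for full effect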
Target sequence (Q9GZR1 628-1112 limits assumed): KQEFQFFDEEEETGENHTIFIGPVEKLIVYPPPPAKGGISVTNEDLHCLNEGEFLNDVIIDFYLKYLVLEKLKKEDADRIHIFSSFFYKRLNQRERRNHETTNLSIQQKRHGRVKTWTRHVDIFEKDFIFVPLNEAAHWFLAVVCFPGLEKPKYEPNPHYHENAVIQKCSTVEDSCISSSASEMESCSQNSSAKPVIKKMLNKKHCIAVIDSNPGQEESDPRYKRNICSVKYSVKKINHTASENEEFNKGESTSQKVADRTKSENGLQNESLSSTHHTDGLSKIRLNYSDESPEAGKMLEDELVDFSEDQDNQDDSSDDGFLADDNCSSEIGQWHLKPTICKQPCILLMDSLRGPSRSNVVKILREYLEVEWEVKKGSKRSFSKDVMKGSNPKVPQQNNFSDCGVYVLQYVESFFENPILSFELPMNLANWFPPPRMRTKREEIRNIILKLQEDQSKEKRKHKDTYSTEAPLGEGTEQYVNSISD
Platelet DG rel = platelet dense granule release activity | AID 1663 | human platelet-rich plasma, SFLLRN dense granule ATP release, luminescence | 0.22% of 300,000 active | inhibition, %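 (compounds screened at 7.5 µM in platelet-rich plasma)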;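 active = mean replicate score, as percent of positive control, at or above 50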
SENP8 block-1 = inhibitors of human SENP8 protease; inhibition, % at 10 µM; 1.2% of 330,000 active; AID 2540; purified SENP8, Z-RLRGG-aminoluciferin cleavage, luminescence; in the data active = inhibition above about 50%
SENP8 block-2 = SENP8 (human) protease inhibition; Q96LD8; recombinant SENP8, Nedd8 substrate fluorescence; inhibition, % at 20 µM; 0.64% of 360,000 active; AID 602440; in the data active = inhibition mostly above about 40%, no sharp cut-off; inactive = mostly below about 27%
Numbers without * were called inactive; u = inconclusive; x = not tested or not shown.

SMILES | SENP7 inh | SENP1 FRET inh | SENP6 inh | Platelet DG rel | SENP8 block-1 | SENP8 block-2
COc1ccc(C(=O)OCC(=O)c2ccc[nH]2)cc1 | 0 | -3 | 21 | x | 4 | -5
CCOC(=O)c1c2c(n(Cc3ccccc3)c1C)C(=O)C(=O)c1ccccc1-2 | x | 0 | x | x | x | 100*
Cc1nonc1C(=O)N/N=C/c1ccc(O)c(O)c1 | 99* | 3 | 97* | 67* | 96* | 15
O=C(c1cccc(S(=O)(=O)Nc2ccc(Br)cc2)c1)N1CCCC1 | -7 | 1 | -4 | 2 | -3 | 23
CCNC(=S)NS(=O)(=O)c1ccccc1 | 3 | 2 | 7 | -4 | 2 | 42*
C=CCN(Cc1cc(OC)ccc1OC)C(=O)c1cc2ccc(OC)cc2[nH]1 | 8 | -36 | 10 | -2 | 4 | -25
Cc1ccc(/C=C/C(=O)O)cc1S(=O)(=O)N1CCCCC1 | 1 | 3 | -6 | 65* | -4 | 12
COc1ccc(N=Nc2ccc(N)nc2N)cc1 | 78* | -15 | 78* | 5 | 73* | 4
CN(C)S(=O)(=O)N1CCN(c2ccc([N+](=O)[O-])c(N3CCCCC3)c2)CC1 | 7 | 3 | -15 | -2 | -1 | 8
CCC(NC(=O)c1ccccc1NC(=O)C(C)(C)C)C(=O)N1CC(C)OC(C)C1 (stereo unspecified) | 2 | -1 | -22 | x | -8 | -139
Cc1occc1C(=O)N=Nc1c(O)n(C)c2ccccc12 | 75* | 4 | 73* | -46 | 47 | 25
CC1N(O)C(c2ccc(Cl)cc2Cl)N(O)C1(C)C (stereo unspecified) | -3 | 1 | -10 | 68* | 0 | 17
Brc1ccc(-c2nnc(-c3ccco3)o2)cc1 | 60* | 0 | 81* | -51 | 66* | -208
COc1ccc(-c2csc(NC(=O)C3CSC4(C)CCC(=O)N34)n2)c(OC)c1 (stereo unspecified) | -2 | 0 | -13 | 6 | 2 | 0
CCCc1cc(=O)[nH]c(SCC(=O)N2CCCC2=O)n1 | -1 | -1 | -12 | -10 | -9 | 16
O=C(/C=C/c1ccc2c(c1)OCO2)c1ccc(F)cc1 | 34 | -5 | 45 | 6 | 25 | -83
O=c1[nH]c(S)c(/C=C2\C=Nc3ccccc32)s1 | 11 | 9 | 25 | 0 | 11 | 52*
COc1ccc(C(=O)N[C@H](C(=O)Nc2nc3ccccc3[nH]2)C(C)C)cc1 | 5 | -1 | -21 | -4 | 5 | 7
Cc1cccc(NC(=O)/C=C/c2ccc(Cl)cc2)n1 | 86* | 4 | 84* | 27 | 68* | -1
O=C1C(NS(=O)(=O)c2cccs2)=C(N2CCN(c3cccc(Cl)c3)CC2)C(=O)c2ccccc21 | 26 | 14 | 23 | -1 | 13 | 70*
Cc1c(C(=O)N2CCCCC2)c(S(=O)(=O)N(C)Cc2ccccc2)c(C)n1C | -9 | 4 | 8 | 56* | -8 | 8
CCN(CC)C(=O)CSc1ncnc2c(-c3ccc(OC)cc3)nsc12 | 34 | x | 51* | u | 52* | x
NC1=C(Br)C(=O)c2ncccc2C1=O | x | 0 | x | x | x | 96*
CC1(C(=O)NCC2CC2)Cc2c(-c3cccc(C(F)(F)F)c3)ccnc2O1 (stereo unspecified) | x | -1 | x | x | x | 0
Cc1cccc2c(N=NC(=O)c3ccc(NS(=O)(=O)c4cccs4)cc3)c(O)[nH]c12 | -6 | 2 | -9 | x | 8 | 24
SMILES | SENP7 inh | SENP1 FRET inh | SENP6 inh | Platelet DG rel | SENP8 block-1 | SENP8 block-2
C[C@H](CO)N1C[C@H](C)[C@@H](CN(C)C(=O)Nc2cccc(F)c2)Oc2ncc(Br)cc2C1=O | x | 0 | x | x | x | -1
CC(C)CC(=O)Nc1ccccc1N1CCCC1 | -5 | 1 | -22 | 7 | -7 | 19
Cc1cc(C)c(Nc2cc(S(=O)(=O)O)c(N)c3c2C(=O)c2ccccc2C3=O)c(C)c1 | x | -28 | x | x | x | 48*
CCN(c1ccccc1)c1nc(=O)c2cccnc2s1 | 6 | 0 | 9 | -2 | 3 | -11
Cc1cc(/C(N)=N/OC(=O)c2cccc(Cl)c2)no1 | 13 | 1 | 31 | 8 | 13 | 36
COc1cc(/C=C(\CC(=O)O)c2nc3ccccc3s2)cc(OC)c1O | 11 | 57* | 2 | -5 | 0 | -463
O=[N+]([O-])c1ccccc1-c1cc(-c2ccccc2O)n[nH]1 | 14 | 0 | 61* | -6 | 36 | 10
Cc1ccc(-c2noc(CNC(=O)COc3ccccc3C)n2)cc1 | 8 | -2 | -18 | 0 | -1 | -20

Screens: PubChem BioAssay, several laboratories
